Assay results reported in ChEMBL document CHEMBL4414668, “Phallusialides A-E, Pyrrole-Derived Alkaloids Discovered from a Marine-Derived Micromonospora sp. Bacterium Using MS-Based Metabolomics Approaches” (2019).
Converted amounts (≈) assume the structure as drawn. The source made the active and inactive calls. No cut-off for these calls is given here.

Assays:
Escherichia coli [1] = assay: Antibacterial activity against Escherichia coli ATCC 25922 incubated for 18 hrs by dilution antimicrobial susceptibility test; type: functional
Procedure, shortened: (§1)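 Dilution susceptibility test for aerobic bacteria. Compounds in DMSO, serially diluted to 10 concentrations (0.5–256 μg/mL), tested in triplicate. Positive controls were vancomycin for MRSA ATCC 33591 and gentamicin for E. coli ATCC 25922. Each plate carried six untreated media controls. Incubation was 35 °C for 18 h. MIC was read as the lowest concentration with no visible bacterial growth.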

Staphylococcus aureus [2] = assay: Antibacterial activity against methicillin-resistant Staphylococcus aureus ATCC 33591 at 256 ug/ml incubated for 18 hrs by dilution antimicrobial susceptibility test
Escherichia coli [3] = assay: Antibacterial activity against Escherichia coli ATCC 25922 at 256 ug/ml incubated for 18 hrs by dilution antimicrobial susceptibility test; type: functional, organism-based; procedure, shortened: as §1
Staphylococcus aureus [4] = assay: Antibacterial activity against methicillin-resistant Staphylococcus aureus ATCC 33591 incubated for 18 hrs by dilution antimicrobial susceptibility test; settings: ATCC 33591, 18 h

Row | Molecule | Activity (Staphylococcus aureus [2]) | Activity (Escherichia coli [3]) | MIC (Staphylococcus aureus [4]) | also measured
1 | GENTAMICIN |  |  |  | MIC (Escherichia coli [1]): 4 µg/mL
2 | C[C@@H]1O[C@H](O)C[C@@](C)(NC(=O)CCC(=O)O)[C@H]1O[C@@H]1C[C@@](C)(N)[C@@H](O[C@H]2CC[C@H](OC(=O)c3cc(Cl)c[nH]3)[C@@H](C)O2)[C@H](C)O1 | inactive | inactive |  | 
3 | C[C@@H]1O[C@@H](O)C[C@@](C)(N)[C@H]1O[C@H]1CC[C@H](OC(=O)c2ccc[nH]2)[C@@H](C)O1 | inactive | inactive |  | 
4 | CN[C@H](CC(C)C)C(=O)N[C@H]1C(=O)N[C@@H](CC(N)=O)C(=O)N[C@H]2C(=O)N[C@H]3C(=O)N[C@H](C(=O)N[C@H](C(=O)O)c4cc(O)cc(O)c4-c4cc3ccc4O)[C@H](O)c3ccc(c(Cl)c3)Oc3cc2cc(c3O[C@@H]2O[C@H](CO)[C@@H](O)[C@H](O)[C@H]2O[C@H]2C[C@](C)(N)[C@H](O)[C@H](C)O2)Oc2ccc(cc2Cl)[C@H]1O [VANCOMYCIN] |  |  | 0.25 µg/mL (≈ 0.173 µM) | 
5 | C[C@@H]1O[C@H](O[C@H]2CC[C@H](O)O[C@@H]2C)C[C@@](C)(N)[C@H]1O[C@H]1CC[C@H](OC(=O)c2cc(Cl)c[nH]2)[C@@H](C)O1 | inactive | inactive |  | 
6 | C[C@@H]1O[C@@H](O)C[C@@](C)(N)[C@H]1O[C@H]1CC[C@H](OC(=O)c2cc(Br)c[nH]2)[C@@H](C)O1 |  |  | 32 µg/mL (≈ 71.5 µM) | MIC (Escherichia coli [1]; ATCC 25922, 18 h): 64 µg/mL (≈ 143 µM)
7 | C[C@@H]1O[C@@H](O)C[C@@](C)(N)[C@H]1O[C@H]1CC[C@H](OC(=O)c2cc(Cl)c[nH]2)[C@@H](C)O1 |  |  | 32 µg/mL (≈ 79.4 µM) | MIC (Escherichia coli [1]; ATCC 25922, 18 h): 64 µg/mL (≈ 159 µM)
